Data as given in ChEMBL document CHEMBL4052795, “Synthesis and evaluation of modified chalcone based p53 stabilizing agents” (2017).
Calls of active or inactive are those of the source. The rule behind the calls is not given here.

Experiments:
[1] = biological target: Cellular tumor antigen p53 (Homo sapiens) (UniProt P04637); assay: Induction of p53 stabilization in human HCT116 cells assessed as increase in p53 expression levels at 6.25 to 25 uM after 8 hrs by immunoblot analysis; format: cell-based
Sequence of Cellular tumor antigen p53 (Homo sapiens) (P04637 whole entry, looked up): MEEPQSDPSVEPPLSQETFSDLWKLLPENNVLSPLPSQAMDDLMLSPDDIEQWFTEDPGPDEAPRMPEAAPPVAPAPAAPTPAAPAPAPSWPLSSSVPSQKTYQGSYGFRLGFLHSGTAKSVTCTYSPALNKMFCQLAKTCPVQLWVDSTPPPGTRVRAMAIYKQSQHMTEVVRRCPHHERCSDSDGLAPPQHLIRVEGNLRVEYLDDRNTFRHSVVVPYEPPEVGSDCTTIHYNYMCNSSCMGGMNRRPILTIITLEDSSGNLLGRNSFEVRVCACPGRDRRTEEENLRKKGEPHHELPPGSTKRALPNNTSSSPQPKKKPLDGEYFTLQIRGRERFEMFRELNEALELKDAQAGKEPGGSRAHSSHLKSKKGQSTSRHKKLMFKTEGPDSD
How it was run: (§1)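 HCT116 treated with 6.25, 12.5 or 25 µM for 4 or 8 h; 10 µM Nutlin-3 positive control, DMSO solvent control. Lysates immunoblotted for p53 and GAPDH; band densities quantified, p53 normalized to GAPDH and expressed as fold change versus DMSO.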

[2] = test system: HCT-116; assay: Antiproliferative activity against human HCT116 cells assessed as growth inhibition after 3 days by SRB assay; format: functional; conditions: HCT-116, 72 h
How it was run: (§2)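 Cells treated in duplicate in 96-well format with three-fold serial dilutions from 50 µM; DMSO solvent control, Nutlin-3 positive control. Sulforhodamine B staining after 3 days; GI50 derived from dilution series.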

[3] = biological target: Cellular tumor antigen p53 (Homo sapiens) (UniProt P04637); assay: Induction of p53 stabilization in human HCT116 cells assessed as increase in p53 expression levels at 6.25 to 25 uM after 4 hrs by immunoblot analysis; format: cell-based; how it was run: as §1
[4] = test system: HCT-116; assay: Antiproliferative activity against human HCT116 cells at 50 uM after 3 days by SRB assay relative to control; format: functional; conditions: HCT-116, 72 h
[5] = test system: HCT-116; assay: Antiproliferative activity against human HCT116 cells at 25 uM after 3 days by SRB assay relative to control; format: functional; conditions: HCT-116, 72 h
[6] = test system: CAL-51; assay: Antiproliferative activity against human CAL51 cells assessed as growth inhibition after 3 days by SRB assay; format: functional; conditions: CAL-51, 72 h; how it was run: as §2
[7] = biological target: Cellular tumor antigen p53 (Homo sapiens) (UniProt P04637); assay: Induction of p53 stabilization in human HCT116 cells assessed as ratio of p53 expression levels to GAPDH expression levels at 25 uM after 4 hrs by immunoblot analysis; format: cell-based; how it was run: as §1
[8] = biological target: Cellular tumor antigen p53 (Homo sapiens) (UniProt P04637); assay: Induction of p53 stabilization in human HCT116 cells assessed as ratio of p53 expression levels to GAPDH expression levels after 4 hrs by immunoblot analysis; format: cell-based; how it was run: as §1
[9] = biological target: Cellular tumor antigen p53 (Homo sapiens) (UniProt P04637); assay: Induction of p53 stabilization in human HCT116 cells assessed as ratio of p53 expression levels to GAPDH expression levels at 25 uM after 8 hrs by immunoblot analysis; format: cell-based; how it was run: as §1
[10] = biological target: Cellular tumor antigen p53 (Homo sapiens) (UniProt P04637); assay: Induction of p53 stabilization in human HCT116 cells assessed as ratio of p53 expression levels to GAPDH expression levels at 6.25 uM after 4 hrs by immunoblot analysis; format: cell-based; how it was run: as §1
[11] = biological target: Cellular tumor antigen p53 (Homo sapiens) (UniProt P04637); assay: Induction of p53 stabilization in human HCT116 cells assessed as ratio of p53 expression levels to GAPDH expression levels after 8 hrs by immunoblot analysis; format: cell-based; how it was run: as §1
[12] = biological target: Cellular tumor antigen p53 (Homo sapiens) (UniProt P04637); assay: Induction of p53 stabilization in human HCT116 cells assessed as ratio of p53 expression levels to GAPDH expression levels at 12.5 uM after 8 hrs by immunoblot analysis; format: cell-based; how it was run: as §1
[13] = biological target: Cellular tumor antigen p53 (Homo sapiens) (UniProt P04637); assay: Induction of p53 stabilization in human HCT116 cells assessed as ratio of p53 expression levels to GAPDH expression levels at 6.25 uM after 8 hrs by immunoblot analysis; format: cell-based; how it was run: as §1
[14] = biological target: Cellular tumor antigen p53 (Homo sapiens) (UniProt P04637); assay: Induction of p53 stabilization in human HCT116 cells assessed as ratio of p53 expression levels to GAPDH expression levels at 12.5 uM after 4 hrs by immunoblot analysis; format: cell-based; how it was run: as §1
[15] = biological target: Cellular tumor antigen p53 (Homo sapiens) (UniProt P04637); assay: Induction of p53 stabilization in human HCT116 cells assessed as increase in p53 expression levels at 12.5 uM measured up to 90 mins in presence of varying concentrations of cycloheximide by immunoblot analysis; format: cell-based
How it was run: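 Cycloheximide chase in HCT116: cells given cycloheximide with or without 12.5 µM compound, samples collected at timed points; immunoblot for p53 and alpha-tubulin, p53 normalized to alpha-tubulin.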

With `COc1ccc(CCC(=O)c2ccccc2)cc1` the Activity [1] was “inactive”, the GI50 [2] was > 100 µM and the Activity [3] was “inactive”.

Compound `O=C(/C=C/c1ccc([N+](=O)[O-])cc1)c1ccccc1` has an inhibition at 50 µM [4] of 100%, a GI50 [2] of 3.13 µM and an inhibition at 25 µM [5] of 99.7%. It also gave a GI50 [6] of 1.21 µM.

`COc1cccc(/C=C/C(=O)c2ccc(OCc3ccccc3)cc2)c1` gave an inhibition at 50 µM [4] of 76%, a GI50 [2] of 35.4 µM and an inhibition at 25 µM [5] of 35.4%. For the same compound, the GI50 [6] was 13.7 µM.

With `COc1cc(/C=C/C(=O)c2ccccc2)cc(OC)c1OC` the inhibition at 50 µM [4] was 99.7%, the GI50 [2] was 0.473 µM and the inhibition at 25 µM [5] was 99.4%. It also gave a GI50 [6] of 0.78 µM.

`Cc1ccc(COc2ccc(C(=O)/C=C/c3ccc(Cl)cc3)cc2)cc1` was tested, and the inhibition at 50 µM [4] was 16.9%, the GI50 [2] was > 50 µM and the inhibition at 25 µM [5] was 12.3%. The GI50 [6] was > 50 µM.

In the case of `Cc1ccc(COc2ccc(C(=O)/C=C/c3ccccc3)cc2)cc1`, the GI50 [2] was > 50 µM, the inhibition at 25 µM [5] was 4% and the GI50 [6] was 43.2 µM.

`O=C(/C=C/c1ccc(Cl)cc1)c1ccccc1` [4-CHLORO CHALCONE] gave an inhibition at 50 µM [4] of 100%, a GI50 [2] of 16.5 µM and a Ratio [7] of 3.62. The Activity [8] was “Dose-dependent effect”, the inhibition at 25 µM [5] was 97.5% and the Ratio [9] was 1.76. The Ratio [10] was 1.24, the Activity [11] was “Dose-dependent effect” and the Ratio [12] was 1.15. The Ratio [13] was 1.38, the Ratio [14] was 3.1 and the GI50 [6] was 5.85 µM.

In the case of `O=C(/C=C/c1cccc([N+](=O)[O-])c1)c1ccccc1`, the inhibition at 50 µM [4] was 99.7%, the GI50 [2] was 4.47 µM and the inhibition at 25 µM [5] was 100%. It also gave a GI50 [6] of 1.08 µM.

Work on `COc1ccc(C(=O)/C=C/c2ccccc2)cc1` [4'-METHOXYCHALCONE] yielded an inhibition at 50 µM [4] of 98.2%, a GI50 [2] of 3.57 µM and an inhibition at 25 µM [5] of 99.7%. It also gave a GI50 [6] of 3.33 µM.

For `O=C(/C=C/c1ccccc1)c1ccc(OCc2ccccc2)cc1`, the inhibition at 50 µM [4] was 33.8%, the GI50 [2] was > 50 µM and the inhibition at 25 µM [5] was 24.3%. It also gave a GI50 [6] of 28.9 µM.

For `O=C(/C=C/c1ccc(OCc2ccccc2)cc1)c1ccccc1`, the inhibition at 50 µM [4] was 49.5%, the GI50 [2] was > 50 µM and the inhibition at 25 µM [5] was 52.3%. For the same compound, the GI50 [6] was 24.7 µM.

For `COc1ccc(/C=C/C(=O)c2ccccc2)cc1` [4-METHOXY CHALCONE], the inhibition at 50 µM [4] was 99.7%, the GI50 [2] was 3.86 µM and the Ratio [7] was 1.53. The Activity [8] was “Dose-dependent effect”, the inhibition at 25 µM [5] was 100% and the Ratio [9] was 1.7. The Ratio [10] was 1.11, the Activity [11] was “Dose-dependent effect” and the Ratio [12] was 1.2. The Ratio [13] was 1.34, the Ratio [14] was 1.41 and the Activity [15] was “Active”. It also gave a GI50 [6] of 2.69 µM.

For `O=C(/C=C/c1ccccc1[N+](=O)[O-])c1ccccc1`, the inhibition at 50 µM [4] was 100%, the GI50 [2] was 7.69 µM and the inhibition at 25 µM [5] was 100%. The GI50 [6] was 2.59 µM.

With `COc1ccc(/C=C/C(=O)c2ccc(OCc3ccccc3)cc2)cc1` the inhibition at 50 µM [4] was 13.2%, the GI50 [2] was 36.9 µM and the inhibition at 25 µM [5] was 9.5%. The GI50 [6] was > 50 µM.

In the case of `Cc1ccc(COc2ccc(C(=O)/C=C/c3ccc(F)cc3)cc2)cc1`, the inhibition at 50 µM [4] was 15.4%, the GI50 [2] was > 50 µM and the GI50 [6] was > 50 µM.

`O=C(/C=C/c1ccccc1Cl)c1ccc(OCc2ccccc2)cc1` showed an inhibition at 50 µM [4] of 99.7%, a GI50 [2] of 14.9 µM and an inhibition at 25 µM [5] of 54.5%. For the same compound, the GI50 [6] was 7.1 µM.

In the case of `O=C(/C=C/c1ccc(F)cc1)c1ccc(OCc2ccccc2)cc1`, the GI50 [2] was > 50 µM and the GI50 [6] was > 50 µM.

With `COc1ccc(C2=N[C@H](c3ccc(Cl)cc3)[C@H](c3ccc(Cl)cc3)N2C(=O)N2CCNC(=O)C2)c(OC(C)C)c1` the GI50 [2] was 1.52 µM.

For `O=C(/C=C/c1ccc(Cl)cc1)c1ccc(OCc2ccccc2)cc1`, the GI50 [2] was > 50 µM, the inhibition at 25 µM [5] was 0.3% and the GI50 [6] was > 50 µM.

`O=C(/C=C/c1ccccc1)c1ccccc1` [CHALCONE] gave an inhibition at 50 µM [4] of 97.5%, a GI50 [2] of 3.96 µM and an inhibition at 25 µM [5] of 100%. For the same compound, the GI50 [6] was 1.85 µM.
